# From PMC3791136 (Journal of the American Chemical Society, 2013)
# Tested on: A2780 cells
# Assay: Cytotoxicity with ER stress inhibitor salubrinal
# Format: cell-based
# Conditions: salubrinal 10 μM
# In short: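 A2780 cells given the test compound alone or co-administered with salubrinal (10 μM, an ER stress inhibitor). IC50 values were compared with and without inhibitor, with cisplatin run alongside.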
smiles,measurement,value
N.N.[Cl][Pt][Cl] [cisplatin],effect of salubrinal on toxicity,limited effect
